What all share (format): ADME, organism-based
The test system of series [1] is Homo sapiens. Description: AUC (0 to 96 hrs) in patient (6 patients) with renal insufficiency at 250 mg, po assessed as hydroxy flutamide administered as single dose by gas chromatography. Also noted: dose 250 mg, time < 96 hr, route oral. Particulars: in vivo.
For series [2], the system named is Homo sapiens. Description: AUClast in patient (4 patients) with renal insufficiency at 250 mg, po assessed as hydroxy flutamide administered as single dose by gas chromatography. More on the design: dose 250 mg, time 0 - last, route oral. The conditions noted are these: in vivo.
Series [3] can be described thus: Drug excretion in dialysate of patient with renal insufficiency at 250 mg, po administered first dose followed by 14 days wash out period and administered second dose 4 hrs prior to hemodialysis measured during hemodialysis treatment by gas chromatography. The conditions noted are these: human, in vivo. The gist of the method:
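Group V haemodialysis males (CLcr <5 ml min−1 1.73 m−2). Single oral 250 mg flutamide (two 125 mg capsules) right after HD; after 14-day washout, same dose 4 h before HD lasting 2–4 h. Venous samples to 48 h, arterial/venous during HD, dialysate in hourly blocks. GC with 63Ni electron-capture detection. CL(HD) = dialysate Ae(HD)/arterial AUC(HD); renal CL = Ae(0,48)/AUC(0,48 h).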

Turning to `CC(C)C(=O)Nc1ccc([N+](=O)[O-])c(C(F)(F)F)c1` [FLUTAMIDE], the area under the curve (AUC) (usually the area under the concentration-time curve, a measure of exposure) in the series with Homo sapiens [1] came out at 5527 ng·h/mL. Besides, the AUClast in the series on Homo sapiens [2] is 6435 ng·h/mL. In series [3], this compound displayed a Drug excretion of 1158 µg.
